# From ChEMBL document CHEMBL4813998, “Structural simplification of evodiamine: Discovery of novel tetrahydro-β-carboline derivatives as potent antitumor agents” (Bioorg Med Chem Lett, 2021)
# pIC50: −log10 of the molar value.
# Columns and labels:
# [1] = Antiproliferative activity against human A549 cells assessed as growth inhibition by CCK8 assay; assay type: functional, cell-based, Epithelial cell; details: epithelial cell
# HCT-116 [2] = test: Induction of cell cycle arrest in human HCT-116 cells assessed as accumulation at S phase at 0.03 uM after 24 hrs by propidium iodide staining based flow cytometric analysis (reference value: 39.06%); assay type: functional
# HCT-116 [3] = test: Induction of apoptosis in human HCT116 cells at 0.75 uM after 48 hrs by annexin V-FITC/propidium iodide staining based flow cytometry (RVB = 6.77%); assay type: functional
# Summary of the method: (§1)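 HCT116 cells were treated at 0.03, 0.15, 0.75 or 1.5 μM for 48 h. They were then stained with Annexin V/PI and analysed by flow cytometry, and apoptotic cells were reported as a percentage. An untreated control was run alongside.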
# HCT-116 [4] = test: Induction of apoptosis in human HCT116 cells at 0.15 uM after 48 hrs by annexin V-FITC/propidium iodide staining based flow cytometry (RVB = 6.77%); assay type: functional; summary of the method: as §1
# HCT-116 [5] = test: Induction of cell cycle arrest in human HCT-116 cells assessed as accumulation at G1 phase at 0.15 uM after 24 hrs by propidium iodide staining based flow cytometric analysis (reference value: 33.16%); assay type: functional
# HCT-116 [6] = test: Induction of cell cycle arrest in human HCT-116 cells assessed as accumulation at G1 phase at 0.15 uM after 48 hrs by propidium iodide staining based flow cytometric analysis (reference value: 34.38%); assay type: functional
# HCT-116 [7] = test: Induction of cell cycle arrest in human HCT-116 cells assessed as accumulation at G2/M phase at 0.15 uM after 48 hrs by propidium iodide staining based flow cytometric analysis (reference value: 25.01%); assay type: functional
# HCT-116 [8] = test: Induction of cell cycle arrest in human HCT-116 cells assessed as accumulation at G1 phase at 0.75 uM after 48 hrs by propidium iodide staining based flow cytometric analysis (reference value: 34.38%); assay type: functional
# HCT-116 [9] = test: Induction of cell cycle arrest in human HCT-116 cells assessed as accumulation at S phase at 0.15 uM after 24 hrs by propidium iodide staining based flow cytometric analysis (reference value: 39.06%); assay type: functional
# HCT-116 [10] = test: Induction of cell cycle arrest in human HCT-116 cells assessed as accumulation at G2/M phase at 0.75 uM after 48 hrs by propidium iodide staining based flow cytometric analysis (reference value: 25.01%); assay type: functional
# [11] = Antiproliferative activity against human HCT116 cells assessed as growth inhibition by CCK8 assay; assay type: functional, cell-based, Epithelial cell; details: epithelial cell
# HCT-116 [12] = test: Induction of cell cycle arrest in human HCT-116 cells assessed as accumulation at G2/M phase at 0.03 uM after 48 hrs by propidium iodide staining based flow cytometric analysis (reference value: 25.01%); assay type: functional
# HCT-116 [13] = test: Induction of cell cycle arrest in human HCT-116 cells assessed as accumulation at G1 phase at 0.75 uM after 24 hrs by propidium iodide staining based flow cytometric analysis (reference value: 33.16%); assay type: functional
# HCT-116 [14] = test: Induction of cell cycle arrest in human HCT-116 cells assessed as accumulation at G1 phase at 0.03 uM after 48 hrs by propidium iodide staining based flow cytometric analysis (reference value: 34.38%); assay type: functional
# HCT-116 [15] = test: Induction of apoptosis in human HCT116 cells at 1.5 uM after 48 hrs by annexin V-FITC/propidium iodide staining based flow cytometry (RVB = 6.77%); assay type: functional; summary of the method: as §1
# HCT-116 [16] = test: Induction of cell cycle arrest in human HCT-116 cells assessed as accumulation at G2/M phase at 0.15 uM after 24 hrs by propidium iodide staining based flow cytometric analysis (reference value: 27.78%); assay type: functional
# HCT-116 [17] = test: Induction of cell cycle arrest in human HCT-116 cells assessed as accumulation at G2/M phase at 0.75 uM after 24 hrs by propidium iodide staining based flow cytometric analysis (reference value: 27.78%); assay type: functional
# HCT-116 [18] = test: Induction of cell cycle arrest in human HCT-116 cells assessed as accumulation at S phase at 0.75 uM after 48 hrs by propidium iodide staining based flow cytometric analysis (reference value: 40.6%); assay type: functional
# HCT-116 [19] = test: Induction of apoptosis in human HCT116 cells at 0.03 uM after 48 hrs by annexin V-FITC/propidium iodide staining based flow cytometry (RVB = 6.77%); assay type: functional; summary of the method: as §1
# HCT-116 [20] = test: Induction of cell cycle arrest in human HCT-116 cells assessed as accumulation at S phase at 0.03 uM after 48 hrs by propidium iodide staining based flow cytometric analysis (reference value: 40.6%); assay type: functional
# HCT-116 [21] = test: Induction of cell cycle arrest in human HCT-116 cells assessed as accumulation at S phase at 0.15 uM after 48 hrs by propidium iodide staining based flow cytometric analysis (reference value: 40.6%); assay type: functional
# [22] = Antiproliferative activity against human MDA-MB-231 cells assessed as growth inhibition by CCK8 assay; assay type: functional, cell-based, Epithelial cell; details: epithelial cell
# HCT-116 [23] = test: Induction of cell cycle arrest in human HCT-116 cells assessed as accumulation at S phase at 0.75 uM after 24 hrs by propidium iodide staining based flow cytometric analysis (reference value: 39.06%); assay type: functional
# HCT-116 [24] = test: Induction of cell cycle arrest in human HCT-116 cells assessed as accumulation at G1 phase at 0.03 uM after 24 hrs by propidium iodide staining based flow cytometric analysis (reference value: 33.16%); assay type: functional
# HCT-116 [25] = test: Induction of cell cycle arrest in human HCT-116 cells assessed as accumulation at G2/M phase at 0.03 uM after 24 hrs by propidium iodide staining based flow cytometric analysis (reference value: 27.78%); assay type: functional
smiles,measurement,setting,value
COc1ccc2[nH]c3c(c2c1)CCN(C(=O)CCc1ccccc1)C3c1ccc(Cl)c(Cl)c1 (stereo in doubt; 45),pIC50,[1],6.12
same,Activity,HCT-116 [2],35.43%
same,Activity,HCT-116 [3],25.43%
same,Activity,HCT-116 [4],13.46%
same,Activity,HCT-116 [5],2.02%
same,Activity,HCT-116 [6],2.19%
same,Activity,HCT-116 [7],93.03%
same,Activity,HCT-116 [8],2.06%
same,Activity,HCT-116 [9],19.86%
same,Activity,HCT-116 [10],93.15%
same,pIC50,[11],6.80
same,Activity,HCT-116 [12],67.92%
same,Activity,HCT-116 [13],1.2%
same,Activity,HCT-116 [14],11.27%
same,Activity,HCT-116 [15],30.98%
same,Activity,HCT-116 [16],78.12%
same,Activity,HCT-116 [17],88.37%
same,Activity,HCT-116 [18],4.79%
same,Activity,HCT-116 [19],10.11%
same,Activity,HCT-116 [20],20.81%
same,Activity,HCT-116 [21],4.78%
same,pIC50,[22],6.80
same,Activity,HCT-116 [23],10.43%
same,Activity,HCT-116 [24],32.45%
same,Activity,HCT-116 [25],32.12%
